Most compounds without a hit are left out; they make up all but 1.4% or so of the library.
HTR5A ag: HTR5A agonists in luminescence cell assay, primary screen, counter-screen for OPRM1-OPRD1 heterodimer agonist project, full-deck HTS. 5-hydroxytryptamine receptor 5A (Homo sapiens), P47898. cell-based. activation, % at 9.3 µM. actives 0.61% (n = 340,000); in the data active means activation mostly above about 9.5%, no sharp cut-off; inactive means mostly below about 7.6%;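 further: 0% = cells with vehicle only and 100% = reference agonist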
Target sequence (P47898 whole entry, looked up): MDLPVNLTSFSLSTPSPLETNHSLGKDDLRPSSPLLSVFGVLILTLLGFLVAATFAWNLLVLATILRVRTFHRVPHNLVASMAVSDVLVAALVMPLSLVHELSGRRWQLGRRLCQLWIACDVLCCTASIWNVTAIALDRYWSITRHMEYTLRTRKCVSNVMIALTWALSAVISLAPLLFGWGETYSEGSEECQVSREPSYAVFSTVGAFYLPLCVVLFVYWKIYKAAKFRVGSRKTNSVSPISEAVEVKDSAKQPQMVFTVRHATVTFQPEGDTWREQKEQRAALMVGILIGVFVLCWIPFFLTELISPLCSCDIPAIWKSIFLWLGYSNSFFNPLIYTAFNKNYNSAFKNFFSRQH
OPRM1-OPRD1 inv: inverse agonists of MOR-DOR heterodimerization, primary screen, cell-based, luminescence | inhibition, % at 9.3 µM | actives 0.21% (n = 340,000) | Mu-type opioid receptor (Homo sapiens) + Delta-type opioid receptor (Homo sapiens), … | cell-based MOR-DOR heterodimer luminescence, inverse agonism; in the data active means inhibition above about 22%, passing the limit was not always enough;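 further: 0% = cells with DMSO and 100% = wells without cells with DMSO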
DAGLB inhibitor: DAGLB lipase inhibitors, primary screen, biochemical, fluorescence, HTS. Diacylglycerol lipase-beta (Homo sapiens), Q8NCG7. actives 0.059% (n = 340,000). HEK293T DAGLB membrane lysate, EnzChek fluorogenic substrate. inhibition, % at 5.17 µM; in the data active means inhibition above about 34%;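 further: 0% = enzyme with vehicle and 100% = wells lacking enzyme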
Arr AP2 block: inhibitors of beta-arrestin/AP2 binding, primary screen, biochemical, GPCR trafficking, flow cytometry. beta-arrestin 1 C-terminal peptide binding to AP2 beta2-adaptin appendage (human). FITC-arrestin peptide / GST-AP2 beads; AP2 beta2 appendage carries R879A mutation. inhibition, % at 10 µM. actives 0.31% (n = 340,000);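 active means inhibition above a set limit, near 3 SD of compounds lacking own fluorescence, cut at about 54% in these data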;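 further: plate controls were DMSO wells for no effect and 5 µM unlabelled arrestin peptide for full effect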
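System: GST-AP2 R879A bound to glutathione beads, E. coli-expressed. Also added: 50 nM FITC-arrestin peptide. Schedule: compound with beads 12 min RT, then probe 1 h RT. Signal: bead flow cytometry, FITC channel. Read-out basis: percent response.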
HTR5A inv ctr: HTR5A inverse agonists in luminescence cell assay, primary screen, counter-screen for OPRM1-OPRD1 heterodimer inverse agonist project, full-deck HTS; actives 0.083% (n = 340,000); HTR5A cell line, inverse agonism; AID 504634, 2011; inhibition, % at 9.3 µM; 5-hydroxytryptamine receptor 5A (Homo sapiens), P47898; in the data active means inhibition mostly above about 23%, no sharp cut-off; inactive means mostly below about 18%;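 further: 0% = cells with DMSO and 100% = no-cell wells with DMSO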
MOR-DOR ag-1: agonists of OPRM1-OPRD1 heterodimerization, primary screen, cell-based, luminescence; actives 0.3% (n = 340,000); Mu-type opioid receptor (Homo sapiens) + Delta-type opioid receptor (Homo sapiens), …; cells; activation, % at 9.3 µM; AID 504326, 2011;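 further: 0% = vehicle-treated cells and 100% = reference agonist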
MOR-DOR ag-2: OPRM1-OPRD1 heterodimerization promoters, counter-screen for HTR5A agonist project, cell-based, luminescence; actives 13% (n = 800); activation, % at 9.3 µM; AID 504913, 2011; U2OS counter-screen cells, complementation luminescence, 3 h; shares compounds with HTR5A ag
HTR5A ag conf: HTR5A agonists, retest of hits, confirmation, cell-based, luminescence | shares compounds with HTR5A ag | HTR5A agonist cell assay | activation, % at 9.3 µM | actives 17% (n = 800) | AID 504915, 2011; in the data active means activation above about 17%;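 further: 0% = cells with vehicle only and 100% = full reference agonist response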
The depositor's hits bear a star; x = no result shown. Unless noted, no stated cut-off is given here; in the data, active means activation above about 18%; inactive means the rest.

SMILES | HTR5A ag | OPRM1-OPRD1 inv | DAGLB inhibitor | Arr AP2 block | HTR5A inv ctr | MOR-DOR ag-1 | MOR-DOR ag-2 | HTR5A ag conf
c1ccc2c(NC3=NCCS3)cccc2c1 | 18* | -12 | 2 | -2 | -43 | 3 | 1 | 21*
CCOC(=O)c1cccc(C2=C(CNC(=O)c3nccs3)[C@H]3CC[C@@H](C2)N3Cc2ccccc2)c1 | x | x | -4 | x | x | x | x | x
CC1CCC(C(C)C)C(OC(=O)Cn2c(COc3ccccc3)[n+](C)c3ccccc32)C1 (configuration not stated) | 15* | -7 | 5 | 38 | -6 | 1 | 3 | 6
COC(=O)C1=C(c2cccc(OCc3ccccc3)c2)C[C@@H]2CC[C@H]1N2C(=O)NCc1ccccc1OC | 5 | 3 | -2 | -2 | -14 | -1 | x | x
CC(N)Cc1c[nH]c2ccc(O)cc12 (configuration not stated) | 35* | 12 | 2 | 6 | -186 | -2 | 2 | 60*
Cc1[nH]c2ccc(O)cc2c1CCN | 40* | -3 | 3 | 7 | -144 | 1 | 1 | 50*
COc1ccc2[nH]cc(CCN)c2c1 | 60* | 3 | 2 | 2 | 10 | -1 | 9 | -4
N#Cc1c(Br)n(C2OC(CO)C(O)C2O)c2ncnc(N)c12 (configuration not stated) | 81* | 10 | -2 | 4 | -310 | -2 | 32* | 24*
CCN(CC)C(=O)N[C@H]1C[C@@H]2c3cccc4[nH]cc(c34)C[C@H]2N(C)C1 | 3 | -4 | 2 | 9 | -6 | 1 | x | x
CN1CC(C(=O)c2cccc(C(F)(F)F)c2)C(c2ccc(Cl)cc2)C1 (configuration not stated) | 0 | -1 | -1 | 3 | -1 | 0 | x | x
CCC(CO)NC(=O)C1C=C2c3cccc4[nH]cc(c34)CC2N(C)C1 (configuration not stated) | 75* | -48 | -1 | 25 | -267 | 9 | 1 | 88*
CC1CCN(C(CC(=O)c2ccccc2)C(=O)c2ccccc2)CC1 (configuration not stated) | 0 | 23 | -1 | 2 | 1 | -5 | x | x
COc1ccccc1CCNC1CCCCCC1 | -3 | 1 | -4 | 24 | 12 | 0 | x | x
CC(=O)Nc1ccc(S(=O)(=O)N2Cc3ccccc3-n3nncc3C2)cc1 | x | x | -1 | x | x | x | x | x
CC(C)C[C@H]1C(=O)N2CCC[C@H]2[C@]2(O)O[C@](NC(=O)[C@@H]3C=C4c5cccc6[nH]cc(c56)C[C@H]4N(C)C3)(C(C)C)C(=O)N12 | 16 | -41 | -5 | 21 | -58 | 8 | x | x
COC(=O)C12CCc3c(ccc4cc(OC)ccc34)C1=CC(=O)C2 (configuration not stated) | 1 | 6 | 0 | 3 | -6 | -1 | x | x
COP(=O)(Cc1ccc(C#N)o1)OC | 15* | 10 | 0 | -22 | -11 | -2 | 0 | -3
Cc1[nH]c2ccc(OCc3ccccc3)cc2c1CCN | 1 | 12 | 2 | -9 | -3 | -2 | x | x
COC(=O)C1=C(c2cccc(OCc3ccccc3)c2)C[C@@H]2CC[C@H]1N2C(=O)NCCc1ccc(F)cc1 | 3 | 9 | -2 | -5 | -6 | -2 | x | x
C=CCCC1(CC(C)C)C(=O)NC(=S)NC1=O | 0 | 9 | -1 | 0 | 0 | -2 | x | x
CN1C[C@H](CNC(=O)OCc2ccccc2)C[C@@H]2c3cccc4c3c(cn4C)C[C@H]21 | 9 | -7 | 1 | 12 | -31 | 1 | x | x
OCCNCCc1c[nH]c2ccc(OCc3ccccc3)cc12 | 3 | -5 | 0 | 7 | -13 | 1 | x | x
CN1CCCC2c3ccccc3CCC21 (configuration not stated) | x | x | -1 | x | x | x | x | x
Cc1cc(O)c2c3c(c(=O)oc2c1)CCC(C)C3 (configuration not stated) | 1 | 11 | -3 | 34 | -2 | -2 | x | x
CCC(CO)(C(=O)OC1CC2CCC(C1)N2C)c1ccccc1 (configuration not stated) | 16* | -6 | -6 | 2 | 1 | 1 | 0 | -1
SMILES | HTR5A ag | OPRM1-OPRD1 inv | DAGLB inhibitor | Arr AP2 block | HTR5A inv ctr | MOR-DOR ag-1 | MOR-DOR ag-2 | HTR5A ag conf
Nc1ccc(C2(c3ccc(N)cc3)c3ccccc3-c3ccccc32)cc1 | 44* | -29 | 9 | 6 | -80 | 6 | 23* | 27*
O=C1NC(=O)C(C2CCOC2=O)N1 (configuration not stated) | x | x | -2 | x | x | x | x | x
C=CCn1c(O)c(/C(C)=N/N2CCCCC2)c(=O)[nH]c1=O | 20* | 17 | 1 | 5 | -51 | -3 | 17 | 9
CN1C[C@H](CO)C[C@@H]2c3cccc4[nH]cc(c34)C[C@H]21 | 16* | 1 | -3 | 9 | -61 | 0 | 1 | 23*
CC[C@@H](CO)NC(=O)[C@@H]1C=C2c3cccc4c3c(cn4C)C[C@H]2N(C)C1 | 81* | -19 | -1 | 2 | -183 | 3 | 1 | 78*
CN(C)C(=O)O/N=C(\N)COc1ccc(C(C)(C)C)cc1 | 29* | -32 | -4 | 3 | 1 | 6 | 1 | 1
Cc1cc(O)c2c(c1)OC(C)(C)C1=C2CC(C)CC1 (configuration not stated) | 15* | -62 | -7 | 0 | -25 | 12 | 7 | 5
COC(=O)C1=C(c2ccc(F)cc2F)C[C@@H]2CC[C@H]1N2C(=O)NCc1ccc2c(c1)OCO2 | 21* | 16 | -3 | 2 | 14 | -3 | 4 | -1
Cn1c(=O)c2c(nc(-c3ccc(N(CCCl)CCCl)cc3)n2C)n(C)c1=O | -4 | 17 | 1 | -6 | 16 | -3 | x | x
CC[C@@H](CO)NC(=O)[C@@H]1C=C2c3cccc4[nH]cc(c34)C[C@H]2N(C)C1 | 91* | -59 | 0 | 35 | -198 | 11 | 2 | 84*
Cc1nc2ccccc2c(=O)n1-c1c(Cl)cccc1Cl | x | x | 0 | x | x | x | x | x
Cc1ccc(-[n+]2c(Cc3nn(-c4ccccc4)c(C)[n+]3-c3ccc(C)cc3)nn(-c3ccccc3)c2C)cc1 | x | x | 0 | x | x | x | x | x
c1ccc2c(CCNC3CCCCC3)c[nH]c2c1 | 25* | 14 | -1 | 0 | -65 | -3 | 1 | 36*

Screens from PubChem BioAssay.
